{"source": "ChEMBL document CHEMBL5661977", "about": "“BI 6727, a Polo-like kinase inhibitor with improved pharmacokinetic profile and broad antitumor activity” (Clin Cancer Res, 2009)", "key": {"[1]": {"test": "Oral bioavailability in Wistar rat at 30 mg/kg by HPLC-MS/MS analysis", "format": "ADME, organism-based", "settings": "in vivo", "in_short": "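Single oral gavage of BI 6727 suspended in 0.5% hydroxyethyl-cellulose (10 mL/kg) to female nude mice or male Wistar rats. EDTA plasma levels measured over time by HPLC-MS/MS with internal standard. AUC0-24 by trapezoidal rule. Parameters from noncompartmental analysis.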"}, "HCT-116 [2]": {"system": "HCT-116", "test": "Antitumor activity against human HCT-116 cells xenografted in BomTac:NMRI-Foxn1nu mouse assessed as mitotic index in small intestine at 40 mg/kg, iv", "format": "functional, organism-based", "in_short": "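Female nude mice bore s.c. HCT 116 tumors (~200 mm³) and received a single i.v. 40 mg/kg dose or vehicle (n=3 per group per time). Tumor, small intestine and large intestine were taken at 6, 24 and 48 h. Frozen sections were stained for pSer10 histone H3 (immunoperoxidase) or by TUNEL. Positive area was calculated as % of tumor cell area; Student's t test.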"}, "HCT-116 [3]": {"system": "HCT-116", "test": "Antitumor activity against human HCT-116 cells xenografted in BomTac:NMRI-Foxn1nu mouse assessed as tumor growth delay at 20 mg/kg, iv administered twice a week on consecutive days", "format": "functional, organism-based", "in_short": "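Female nude mice bore s.c. HCT 116 (2×10^6 cells), NCI-H460 (1×10^6 cells) or serially transplanted CXB1 tumor pieces. At ~50–100 mm³, mice were randomized into groups of 10 and dosed i.v. (0.1 N HCl/saline) or by gavage (0.5% hydroxyethyl-cellulose) at 10 mL/kg. Calipers read thrice weekly, volume = length×width²×π/6. T/C from median volumes on the last day.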"}, "[4]": {"test": "AUC (0-24hrs) in Wistar rat at 30 mg/kg, po by HPLC-MS/MS analysis", "format": "ADME, organism-based", "settings": "in vivo", "in_short": "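Single oral dose to female nude mice or male Wistar rats. EDTA plasma was collected over 24 h and quantified by LC-MS/MS after extraction with internal standard. AUC0-24 was calculated from the concentration-time profile by the trapezoidal rule using noncompartmental analysis.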"}}, "note": "The source made the active and inactive calls. The rule behind the calls is not given here."}
{"smiles": "CC[C@@H]1C(=O)N(C)c2cnc(Nc3ccc(C(=O)N[C@H]4CC[C@H](N5CCN(CC6CC6)CC5)CC4)cc3OC)nc2N1C(C)C", "note": "[VOLASERTIB]", "values": [{"measurement": "bioavailability", "setting": "[1]", "value": 55, "unit": "%"}, {"measurement": "Activity", "setting": "HCT-116 [2]", "value": "inactive"}, {"measurement": "Activity", "setting": "HCT-116 [3]", "value": "Active"}, {"measurement": "AUC(0-t)", "setting": "[4]", "value": 34, "unit": "µM·h"}]}
